Consider 19 compounds from ChEMBL document CHEMBL1129797, “Dual metalloprotease inhibitors. 6. Incorporation of bicyclic and substituted monocyclic azepinones as dipeptide surrogates in angiotensin-converting enzyme/neutral endopeptidase inhibitors” (J Med Chem, 1996).

The target of assay [1] is T1, Angiotensin-converting enzyme (Oryctolagus cuniculus, UniProt P12822).
T1 sequence (P12822 whole entry): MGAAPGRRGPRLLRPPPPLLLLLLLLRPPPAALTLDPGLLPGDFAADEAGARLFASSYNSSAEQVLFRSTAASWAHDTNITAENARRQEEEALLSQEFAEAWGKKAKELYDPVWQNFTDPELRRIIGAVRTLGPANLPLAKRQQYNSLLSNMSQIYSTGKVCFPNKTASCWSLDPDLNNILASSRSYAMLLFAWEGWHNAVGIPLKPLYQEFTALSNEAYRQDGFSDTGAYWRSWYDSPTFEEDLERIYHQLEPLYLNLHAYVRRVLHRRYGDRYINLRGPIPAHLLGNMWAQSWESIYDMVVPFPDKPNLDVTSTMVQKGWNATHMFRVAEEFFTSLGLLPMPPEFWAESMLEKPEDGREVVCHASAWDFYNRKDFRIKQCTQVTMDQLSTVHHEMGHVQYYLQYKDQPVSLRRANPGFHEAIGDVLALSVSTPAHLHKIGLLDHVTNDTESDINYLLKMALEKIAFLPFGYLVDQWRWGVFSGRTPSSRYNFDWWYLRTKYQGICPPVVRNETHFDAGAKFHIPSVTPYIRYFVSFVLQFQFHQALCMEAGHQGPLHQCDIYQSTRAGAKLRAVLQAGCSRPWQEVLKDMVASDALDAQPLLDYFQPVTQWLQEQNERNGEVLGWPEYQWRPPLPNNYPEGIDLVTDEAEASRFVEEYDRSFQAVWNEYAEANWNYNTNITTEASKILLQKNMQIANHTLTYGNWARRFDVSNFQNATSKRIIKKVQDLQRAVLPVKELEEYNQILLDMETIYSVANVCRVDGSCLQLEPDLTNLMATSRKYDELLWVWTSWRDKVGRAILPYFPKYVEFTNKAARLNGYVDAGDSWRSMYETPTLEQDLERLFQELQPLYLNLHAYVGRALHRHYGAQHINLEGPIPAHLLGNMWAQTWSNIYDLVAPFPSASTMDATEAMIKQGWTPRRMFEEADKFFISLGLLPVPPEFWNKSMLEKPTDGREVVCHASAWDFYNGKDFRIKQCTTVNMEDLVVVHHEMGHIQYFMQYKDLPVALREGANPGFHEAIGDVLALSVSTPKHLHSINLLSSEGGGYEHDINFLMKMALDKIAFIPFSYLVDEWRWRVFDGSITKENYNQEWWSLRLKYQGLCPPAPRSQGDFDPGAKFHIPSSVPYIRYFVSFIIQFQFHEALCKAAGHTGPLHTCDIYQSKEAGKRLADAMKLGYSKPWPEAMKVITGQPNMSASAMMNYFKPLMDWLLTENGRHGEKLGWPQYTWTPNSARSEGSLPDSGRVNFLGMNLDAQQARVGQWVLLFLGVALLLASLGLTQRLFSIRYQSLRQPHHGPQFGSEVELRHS
Briefly: In vitro inhibition of Angiotensin I converting enzyme isolated from rabbit lung extract. The assay is classed as tissue-based. Summed up:
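Rabbit lung acetone powder extract (1:20 dilution) as enzyme source; spectrophotometric hippuric acid formation from hippuryl-L-histidyl-L-leucine (5 mM final). Final concentrations: 100 mM phosphate buffer pH 8.3, 300 mM NaCl; varied inhibitor concentrations or vehicle. Incubated 30 min at 37 °C. Stopped with 1 N HCl, then ethyl acetate added.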

Another assay concerns Rattus norvegicus. Briefly: Intravenous effective dose required to inhibit 50% of the AI pressor response in normotensive rats. The assay is classed as functional. In outline: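 Conscious male Sprague-Dawley rats (220-240 g), aortic and vena caval catheters, four per assay. Various doses given iv in 5% NaHCO3. AI (310 ng/kg iv) pressor responses taken before dosing and at 2-30 min intervals up to 6 h. Maximum-inhibition time point per dose used for the dose-response curve; ED50 interpolated.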

A further assay addresses T2, Neprilysin (Rattus norvegicus, UniProt P07861).
T2 sequence (P07861 whole entry): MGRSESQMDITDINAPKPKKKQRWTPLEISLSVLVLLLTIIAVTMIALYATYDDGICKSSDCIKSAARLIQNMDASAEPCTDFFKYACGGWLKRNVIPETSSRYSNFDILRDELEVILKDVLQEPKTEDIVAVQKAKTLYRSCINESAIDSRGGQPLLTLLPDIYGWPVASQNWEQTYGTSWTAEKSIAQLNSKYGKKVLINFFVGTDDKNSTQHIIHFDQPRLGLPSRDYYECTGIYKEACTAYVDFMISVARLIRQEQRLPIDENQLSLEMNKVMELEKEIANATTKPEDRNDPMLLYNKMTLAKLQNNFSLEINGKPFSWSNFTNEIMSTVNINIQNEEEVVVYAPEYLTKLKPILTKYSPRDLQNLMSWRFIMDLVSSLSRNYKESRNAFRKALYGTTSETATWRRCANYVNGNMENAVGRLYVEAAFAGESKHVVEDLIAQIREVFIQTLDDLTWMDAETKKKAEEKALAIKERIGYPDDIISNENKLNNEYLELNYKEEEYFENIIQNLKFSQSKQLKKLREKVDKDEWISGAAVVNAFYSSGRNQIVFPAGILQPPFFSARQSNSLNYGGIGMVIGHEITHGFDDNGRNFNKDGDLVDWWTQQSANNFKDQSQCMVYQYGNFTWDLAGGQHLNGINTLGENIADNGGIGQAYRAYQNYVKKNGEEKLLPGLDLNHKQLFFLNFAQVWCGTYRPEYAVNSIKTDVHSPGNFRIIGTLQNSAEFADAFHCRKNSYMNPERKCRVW
Briefly: In vitro inhibition of purified rat kidney Neutral endopeptidase. In outline:
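Rat kidney membrane enzyme solubilized (1% deoxycholate, papain/DTT, 37 °C 90 min), purified by gel filtration and phenyl sepharose. Enzyme in 0.05% Triton X-100 with 50 mM Tris-HCl pH 7.5, preincubated 10 min with inhibitor; 0.5 mM dansyl-Gly-Phe-Arg added. Incubated 37 °C, 30 min; stopped with HCl. Dansyl-Gly extracted into ethyl acetate; fluorescence ex 342/em 510 nm, zero-time corrected, versus no-inhibitor.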

Consider `C[C@H]1CCC[C@H](NC(=O)[C@@H](S)Cc2ccccc2)C(=O)N1CC(=O)O`, for which the IC50 (as a rule, the concentration that inhibits the measured activity by half) in assay [1] is 8 nM; against Neprilysin, 49 nM. In the assay on Rattus norvegicus, the ED50 (commonly the midpoint of the dose-response relation) worked out at 0.11 µmol/kg.

Consider `C[C@@H](C(=O)O)N1CCCC[C@H](NC(=O)[C@@H](S)Cc2ccccc2)C1=O`, for which the IC50 in assay [1] is 26 nM; against Neprilysin it was 92 nM. In the assay on Rattus norvegicus, this compound returned an ED50 of 1.22 µmol/kg.

Consider `O=C(O)CN1C(=O)[C@@H](NC(=O)[C@@H](S)Cc2ccccc2)CCC[C@@H]1CCO`, for which the IC50 in assay [1] is 25 nM; against Neprilysin, 31 nM. The same compound registered an ED50 in the assay on Rattus norvegicus of 0.08 µmol/kg.

`O=C(O)CN1C(=O)[C@@H](NC(=O)[C@@H](S)Cc2ccccc2)CCC[C@@H]1CC1CC1`: the IC50 in assay [1] turned out to be 23 nM; on Neprilysin, 140 nM.

On to `CCC[C@H]1CCC[C@H](NC(=O)[C@@H](S)Cc2ccccc2)C(=O)N1CC(=O)O`, for which the concentration for half-maximal inhibition (IC50) turned out to be 11 nM in assay [1] and 40 nM on Neprilysin. In the assay with Rattus norvegicus, this compound yielded an ED50 of 0.06 µmol/kg.

With `O=C(O)CN1C(=O)[C@@H](NC(=O)[C@@H](S)Cc2ccccc2)CCC[C@@H]1C1CCCC1`, the results for the IC50 (in assay [1]; on Neprilysin) were 17 nM and 1650 nM, respectively.

Turning to `C=CC[C@H]1CCC[C@H](NC(=O)[C@@H](S)Cc2ccccc2)C(=O)N1CC(=O)O`, the figures for the IC50 (in assay [1]; on Neprilysin) were 7 nM and 64 nM, respectively. In the assay with Rattus norvegicus, the ED50 was determined as 0.04 µmol/kg.

In the case of `CCC[C@H]1CCC[C@H](NC(=O)[C@@H](S)Cc2ccccc2)C(=O)N1[C@@H](CC)C(=O)O`, the IC50 in assay [1] is 25 nM; at Neprilysin it was 86 nM.

In turn, `C[C@H](NC(=O)[C@@H](S)Cc1ccccc1)C(=O)N1CCC[C@H]1C(=O)O` came in with an ED50 in the assay on Rattus norvegicus of 0.06 µmol/kg.

In the case of `O=C(O)CN1CCCC[C@H](NC(=O)[C@@H](S)Cc2ccccc2)C1=O`, the 50% inhibitory concentration (IC50) in assay [1] amounted to 22 nM; on Neprilysin it was 82 nM. In addition, the ED50 in the assay on Rattus norvegicus worked out at 0.84 µmol/kg.

In the case of `O=C(O)CN1C(=O)[C@@H](NC(=O)[C@@H](S)Cc2ccccc2)CCc2ccccc21`, the IC50 in assay [1] was determined as 12 nM; at Neprilysin, 6 nM. The same compound yielded a median effective dose (ED50) in the assay on Rattus norvegicus of 0.02 µmol/kg.

Turning to `C[C@@H]1CCC[C@H](NC(=O)[C@@H](S)Cc2ccccc2)C(=O)N1CC(=O)O`, the IC50 in assay [1] came out at 16 nM; against Neprilysin it was 149 nM.

`CCC[C@@H]1CCC[C@H](NC(=O)[C@@H](S)Cc2ccccc2)C(=O)N1CC(=O)O`: the IC50 in assay [1] came to 14 nM; at Neprilysin, 466 nM.

As for `CC(C)C[C@H]1CCC[C@H](NC(=O)[C@@H](S)Cc2ccccc2)C(=O)N1CC(=O)O`, the IC50 came out at 10 nM in assay [1] and 1660 nM against Neprilysin.

With `CC(C)[C@@H](C(=O)O)N1CCCC[C@H](NC(=O)[C@@H](S)Cc2ccccc2)C1=O`, the IC50 in assay [1] was 907 nM; at Neprilysin, 1000 nM.

`O=C(N[C@H]1CCCCN([C@@H](Cc2ccccc2)C(=O)O)C1=O)[C@@H](S)Cc1ccccc1`: the half-maximal inhibitory concentration (IC50) in assay [1] came to 479 nM; at Neprilysin it was 32 nM.

Turning to `O=C(N[C@H]1CCC[C@H]2CCC[C@@H](C(=O)O)N2C1=O)[C@@H](S)Cc1ccccc1`, the results for the IC50 (in assay [1]; against Neprilysin) were 11 nM and 25 nM, respectively. In the assay on Rattus norvegicus, this compound showed an ED50 of 0.12 µmol/kg.

For `O=C(N[C@H]1CCC[C@H]2CC[C@@H](C(=O)O)N2C1=O)[C@@H](S)Cc1ccccc1`, the IC50 in assay [1] was 5 nM; at Neprilysin, 18 nM. This compound displayed an ED50 in the assay with Rattus norvegicus of 0.06 µmol/kg.

As for `CCC[C@H]1CCC[C@H](NC(=O)[C@@H](S)Cc2ccccc2)C(=O)N1[C@@H](C)C(=O)O`, the results for the IC50 (in assay [1]; against Neprilysin) were 5 nM and 17 nM, respectively. Besides, in the assay on Rattus norvegicus, it took a dose of 0.12 µmol/kg to reach the 50% effect level (ED50).
